Measurements from different studies.
Each line is one published result; the experiments were not run side by side.
Cell line: HepG2
Read-out: cell growth or viability

SMILES | test | setting | quantity | result
O=C(Nc1ccccc1)Nc1ccc(Oc2nnc(-c3ccc(Cl)cc3)c3ccccc23)cc1 | MTT | 5 µM | cell death | 94.9%
Cc1nc2ccc(CN(C)c3ccc(C(=O)N[C@@H](CCC(=O)O)C(=O)O)s3)cc2c(=O)[nH]1 | MTT | 48 h | IC50 | 1.34 µM
CC(=O)c1nn(-c2ccc(C)cc2)/c(=N/N=C(\C)c2ccc(NC(=O)c3ccccc3)cc2)s1 | MTT | 0.156 µM | viability | 28.5%
CC(=NNC(N)=S)c1ccc(Nc2nnc(-c3ccc(Cl)cc3)c3ccccc23)cc1 | MTT | 1.25 µM | cell death | 92.3%
COc1ccc(-c2cc(-c3ccc(C)cc3)nc3c2c(=O)n(C)c(=O)n3C)cc1OC | MTT | 48 h | IC50 | 32.5 µM
CC(=NNC(=S)Nc1ccccc1)c1ccc(Nc2nnc(-c3ccc(Cl)cc3)c3ccccc23)cc1 | MTT | 1.25 µM | cell death | 50%
CN(C)c1cc(NC(=O)Cc2cscn2)c(O)c2c1C[C@H]1C[C@H]3[C@H](N(C)C)C(O)=C(C(N)=O)C(=O)[C@@]3(O)C(O)=C1C2=O | ATP luminescence | 72 h | IC50 | 75.8 µg/mL
C=CC(=O)NC1CCN(c2ncc3ncnc(Nc4ccc(Oc5ccc6c(c5)ncn6C)c(C)c4)c3n2)CC1 |  |  | EC50 | 0.335 µM
Cc1ccc(-c2cc(-c3ccc(Cl)cc3)c3c(=O)n(C)c(=O)n(C)c3n2)cc1 | MTT | 48 h | IC50 | 7.42 µM
CC(=NNC(=O)c1ccncc1)c1ccc(Nc2nnc(-c3ccc(Cl)cc3)c3ccccc23)cc1 | MTT | 2.5 µM, 24 h | viability | 3.92%
CCOC(=O)c1nn(-c2cccc(Cl)c2)/c(=N/N=C(\C)c2ccc(NC(=O)c3ccc(Cl)cc3)cc2)s1 | MTT | 0.625 µM | viability | 2.86%
C/C(=N\N=C1/NC(=O)/C(=C\c2ccc(F)cc2)S1)c1ccccn1 | SRB | 100 µg/mL, 48 h | inhibition | 57.6%
CC(=O)Nc1ccc(/C(C)=N/N=c2\sc(C(C)=O)nn2-c2ccc(C)cc2)cc1 | MTT | 1.25 µM | viability | 99.8%
CC(=NNC(=O)c1ccccc1O)c1ccc(Nc2nnc(-c3ccc(Cl)cc3)c3ccccc23)cc1 | MTT | 2.5 µM | cell death | 62.1%
Cc1ccc(-c2cc(-c3c(Cl)cccc3Cl)c3c(=O)[nH]c(=O)[nH]c3n2)cc1 | MTT | 48 h | IC50 | 42.7 µM
O=C(Nc1ccc(Oc2nnc(-c3ccc(Cl)cc3)c3ccccc23)cc1)c1ccccc1 | MTT | 10 µM, 24 h | viability | 4.07%
CCOC(=O)c1nn(-c2cccc(Cl)c2)/c(=N/N=C(\C)c2ccc(NC(=O)c3ccccc3)cc2)s1 | MTT | 0.312 µM | viability | 3.54%
CC(=NNC(=O)COc1ccc2c(C)c(Cc3ccccc3)c(=O)oc2c1C)c1ccc(Br)cc1 | MTT | 25 µg/mL | viability | 44.2%
O=C(C=Cc1ccccc1)Nc1ccc(Oc2nnc(-c3ccc(Cl)cc3)c3ccccc23)cc1 | MTT | 1.25 µM, 24 h | viability | 37.4%
COc1ccc(-c2cc(-c3ccc(Br)cc3)c3c(=O)n(C)c(=O)n(C)c3n2)cc1 | MTT | 48 h | IC50 | 8.49 µM
CC(=O)c1nn(-c2ccccc2Cl)/c(=N/N=C(\C)c2ccc(NC(=O)c3ccccc3)cc2)s1 | MTT | 2.5 µM | viability | 6.09%
